Efflux pump mplx = inhibitors of Candida efflux pumps in yeast, primary screen, S. cerevisiae, Nile Red, multiplex; 0.44% of 330,000 active; inhibition, % at 10 µM; S. cerevisiae Candida pump triplex;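 active = plate passing quality check with inhibition over a set limit, or well fluorescence over plate mean plus 4 SD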;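 also: Nile Red retained in pooled yeast measured as flow cytometry median fluorescence; 0% = buffer negative control and 100% = Enniatin B positive control; higher means more Nile Red kept so more efflux inhibition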
Tb MetRS inh = T. brucei MetRS inhibitors, primary screen, biochemical, luminescence. purified T. brucei MetRS, ATP depletion, Kinase-Glo luminescence. 0.4% of 360,000 active. methionyl-tRNA synthetase (Trypanosoma brucei brucei). inhibition, % at 11.9 µM;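 active = inhibition above a per-plate cutoff of the control wells' mean inhibition plus 3 SD, cut at about 5.5% in these data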;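 also: 0% = DMSO wells median and 100% = median of wells with control inhibitor compound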
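Dosing: 11.9 µM compound single dose, 0.9% DMSO; Assay system: purified T. brucei MetRS enzyme; Measured by: Kinase-Glo luciferase luminescence reporting remaining unconsumed ATP; Schedule: 15 min plus 2 h at 25 °C.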
H9c2 TAG inh = inhibitors of triacylglycerol accumulation, primary screen, cell-based, uHTS, fluorescence, H9c2; H9c2 cells, Nile Red lipid (TAG) fluorescence; cells loaded with 200 µM oleic acid; inhibition, % at 12.5 µM; 0.66% of 230,000 active;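 active = pattern-corrected inhibition of lipid staining of at least 50% with the nuclear-stain viability signal not falling by more than 50%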;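 also: 0% = DMSO wells and 100% = triacsin C control wells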
AHR activator = AHR activators, primary screen, cell-based, luminescence, luciferase reporter, human; Aryl hydrocarbon receptor (Homo sapiens), P35869; AHR-responsive luciferase reporter cells; activation, % at 5 µM; 2.5% of 320,000 active; AID 2796, 2010; in the data active = activation above about 47%;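 also: 0% = vehicle wells and 100% = reference agonist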
Target sequence (P35869 whole entry, looked up): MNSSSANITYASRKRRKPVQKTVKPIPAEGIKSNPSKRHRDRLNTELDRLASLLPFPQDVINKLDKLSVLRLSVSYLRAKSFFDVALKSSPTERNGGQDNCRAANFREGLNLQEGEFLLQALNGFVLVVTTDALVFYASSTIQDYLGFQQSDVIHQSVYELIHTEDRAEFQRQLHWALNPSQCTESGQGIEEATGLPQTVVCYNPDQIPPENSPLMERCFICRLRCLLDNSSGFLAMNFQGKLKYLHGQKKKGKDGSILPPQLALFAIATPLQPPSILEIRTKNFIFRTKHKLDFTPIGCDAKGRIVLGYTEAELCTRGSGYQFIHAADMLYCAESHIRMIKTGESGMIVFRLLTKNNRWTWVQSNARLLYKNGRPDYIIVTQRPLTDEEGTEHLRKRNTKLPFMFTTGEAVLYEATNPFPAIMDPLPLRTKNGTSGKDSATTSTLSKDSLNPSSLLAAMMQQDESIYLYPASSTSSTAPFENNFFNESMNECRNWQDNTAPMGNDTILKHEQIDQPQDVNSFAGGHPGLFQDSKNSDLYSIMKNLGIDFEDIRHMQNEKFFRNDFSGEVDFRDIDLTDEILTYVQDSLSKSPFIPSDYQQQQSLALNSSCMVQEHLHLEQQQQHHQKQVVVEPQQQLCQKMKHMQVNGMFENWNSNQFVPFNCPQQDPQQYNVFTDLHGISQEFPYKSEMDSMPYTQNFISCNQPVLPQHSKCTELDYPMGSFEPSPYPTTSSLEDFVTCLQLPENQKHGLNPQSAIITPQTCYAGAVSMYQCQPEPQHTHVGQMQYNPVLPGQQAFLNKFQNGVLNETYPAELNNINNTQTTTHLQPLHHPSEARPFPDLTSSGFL
SMARCA2 act = SMARCA2 (BRM) function activators, primary screen, cell-based, luminescence, high throughput; activation, % at 9.1 µM; 1% of 370,000 active; MG213 cells, MMTV-luciferase reporter, dexamethasone, overnight; in the data active = activation above about 7.8%;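 also: 0% = vehicle wells and 100% = reference activator wells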
Tb MetRS conf = T. brucei MetRS inhibitors, confirmation, biochemical, luminescence | shares compounds with Tb MetRS inh | T. brucei MetRS enzyme, luminescence (ATP depletion) | inhibition, % at 11.9 µM | 93% of 1,400 active; in the data active = inhibition above about 7%
Jurkat tox = Jurkat T cell cytotoxicity, cytotoxicity control for T. brucei MetRS inhibitor project, luminescence, high throughput | shares compounds with Tb MetRS inh | inhibition, % at 8.3 µM | Jurkat cells viability, ATP luminescence | 12% of 1,400 active | AID 624413, 2012; in the data active = inhibition above about 15%;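 also: 0% = vehicle and 100% = reference inhibitor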
TbMetRS FP orth = T. brucei MetRS inhibitors, orthogonal assay for T. brucei MetRS inhibitor project, biochemical, fluorescence polarization | shares compounds with Tb MetRS inh | inhibition, % at 11.9 µM | 44% of 1,400 active | purified T. brucei MetRS; in the data active = inhibition above about 17%;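 also: 0% = vehicle wells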
An asterisk follows results filed as active; / = no result given. Rows were chosen to be rich in hits. Some 4.1% of all compounds tested hit in one or more screens of this group.

SMILES	Efflux pump mplx	Tb MetRS inh	H9c2 TAG inh	AHR activator	SMARCA2 act	Tb MetRS conf	Jurkat tox	TbMetRS FP orth
COC(=O)[C@]12CCCCC=C1N(Cc1ccc(OC)cc1)C(=O)[C@@H]2CC(=O)NCC1CCCCC1	/	/	/	/	-4	/	/	/
CN(C)CCNC(=O)c1cc2c(s1)-c1ccccc1OC2	0	-1	28	5	1	/	/	/
CCOc1ccc(OCCCC(=O)Nc2nc3ccccc3[nH]2)cc1	0	1	-17	2	-3	/	/	/
Cc1sc2ncnc(N/N=C/c3ccc(O)cc3)c2c1C	-1	0	/	28	-2	/	/	/
O=C(CSc1nnc2c(n1)[nH]c1ccccc12)NCc1ccco1	0	8.3*	-5	17	2	14*	9	7
CCCCCN1CCCCC(NC(=O)c2cccc(F)c2)C1=O (stereo not drawn)	/	/	/	/	-2	/	/	/
COc1cccc2c1C(=N)c1c(O)c3c(c(O)c1C2=O)CC(O)(C(C)=O)CC3OC1CC(N)C(O)C(C)O1 (stereo not drawn)	/	0	127	/	/	/	/	/
Cc1ccc(-n2nnnc2SCC(=O)Nc2ccc3c(c2)OCCO3)cc1C	0	-1	/	2	-4	/	/	/
Cc1cc(Br)cc(Br)c1OCC(=O)NNC(=O)Nc1ccccc1	0	7.5*	-5	1	2	45*	-6	30*
COC(=O)[C@]12C[C@H](CC(=O)N3CCC(c4ccccc4)CC3)C(=O)N(Cc3ccco3)C1=C[C@H](C(C)C)O[C@@H]2C1CC1	/	/	/	/	-2	/	/	/
Clc1ccccc1-c1ccc2ncnc(NCc3cccnc3)c2c1	0	12*	-16	8	0	44*	5	33*
Cn1c(SCc2ccccc2)nnc1-c1c[nH]c2ccccc12	0	8.3*	20	-1	2	19*	5	6
Cc1cc(Cn2nc(-c3ccccc3)cc2C(=O)NCc2cccc(Br)c2)on1	/	54*	/	4	1	84*	-4	68*
COc1ccc(NC(=O)c2ccc(-n3cncn3)c([N+](=O)[O-])c2)cc1	0	6.2*	-1	-4	-1	22*	1	8
Cc1cc(C)nc(N/N=C/c2ccccc2)n1	0	0	/	4	/	/	/	/
O=C(NCc1nc2ccccc2[nH]1)C1=C[C@H](c2ccc(Br)cc2)C[C@H](OCc2ccc(CO)cc2)O1	0	66*	-5	6	-1	98*	-3	75*
C=CCn1c(Cc2cccs2)nnc1SCC(=O)Nc1ccc2c(c1)OCO2	/	/	/	/	-2	/	/	/
Cc1c(C2(O)CCCCC2)[nH]c2ccccc12	/	/	/	/	-3	/	/	/
COc1ccc(CNC(=O)CSc2nnc3c(n2)[nH]c2ccccc23)cc1	0	42*	/	2	-1	81*	4	75*
COCCCN1CC(=O)N2C(c3cccc(OC)c3)c3[nH]c4ccccc4c3C[C@H]2C1=O (stereo partly drawn)	0	12*	/	8	-1	24*	4	6
O=C(COC(=O)Cn1cnc2ccccc21)Nc1cccc(S(=O)(=O)N2CCOCC2)c1	0	35*	7	0	-6	57*	2	31*
Cc1cccc(NC(=O)CNC(=O)c2ccc(-n3cncn3)c([N+](=O)[O-])c2)c1C	0	19*	1	1	0	51*	-6	27*
CCN(CC(=O)NCc1ccc(Cl)cc1)C(=O)CCc1ccccc1O	-1	37*	/	-1	-1	67*	3	33*
C/C(=C\c1ccccc1)CN1CCN(c2cccc(Cl)c2)CC1	0	-1	/	0	0	/	/	/
CN(Cc1ccccc1)C(=O)OCc1cn(Cc2ccc(F)cc2F)nn1	/	/	/	/	-1	/	/	/
SMILES	Efflux pump mplx	Tb MetRS inh	H9c2 TAG inh	AHR activator	SMARCA2 act	Tb MetRS conf	Jurkat tox	TbMetRS FP orth
CC(C)C[C@H](CO)Nc1nc(Nc2cccc(Cl)c2)c2ncn(C(C)C)c2n1	0	0	24	19	2	/	/	/
CN(CC(=O)Nc1ccc(Cl)cc1)C(=O)CCc1ccccc1	0	20*	/	3	-2	39*	-5	18*
Cc1[nH]c2ccc(Br)cc2c(=O)c1CN1CCCCC1	0	34*	/	15	-1	55*	-7	27*
Clc1cccc(N/N=C(\Cc2nc3ccccc3[nH]2)c2ccccc2)c1	-1	59*	/	64*	0	90*	3	98*
CS(=O)(=O)N1CCN(c2ccccc2NC(=O)Nc2cccc(Cl)c2)CC1	0	8.4*	/	6	1	24*	-4	74*
CCCCNc1nc2ccccc2[nH]1	0	8.0*	-13	21	0	14*	2	6
COC(=O)c1ccc(-n2cncn2)c([N+](=O)[O-])c1	0	16*	/	5	0	35*	-5	6
Cc1csc2nc(O)c(C(=O)NC3CCCCC3)c(=O)n12	0	0	9	5	-2	/	/	/
O=C(CCCOc1ccc(Cl)cc1Cl)N/N=C/c1ccccc1O	0	37*	/	5	-3	80*	82*	76*
COC(=O)CSc1nc2cc3c(cc2cc1C)OCO3	0	0	0	1	-2	/	/	/
O=C(c1ccco1)N1CCN(C(=O)c2ccc(COc3ccc(Cl)cc3Cl)o2)CC1	0	5.9*	2	-1	-1	16*	2	13
COc1cccc(CNC(=O)[C@H]2CCCN2C(=O)[C@H]2CCCN2C(=O)c2ccc(F)cc2F)c1	/	/	/	/	0	/	/	/
O=C1C(Nc2ccc(O)cc2)=C/C(=N/S(=O)(=O)c2cccs2)c2ccccc21	/	6.2*	125	/	-13	9.8*	94*	10
CC(C)(C)C1=CC(CC(N)=O)(C(C)(C)C)OC1=O (stereo not drawn)	/	/	/	/	1	/	/	/

Source: PubChem BioAssay (several laboratories)
